Results on six compounds are retold here after ChEMBL document CHEMBL1122726, “Analogues of platelet activating factor (PAF). 1. Some modifications of the alkoxy chain” (J Med Chem, 1984).

A value given as a limit tells only on which side of the number the result lay.

The species entered for assay [1] is Oryctolagus cuniculus. Kind of assay: Tested for the molar concentration required to cause 50% of maximum aggregation.
The nature of assay [2]: Ratio = (MABP / platelet EC50 ) x 10 E -8. The class given is functional. A digest of the protocol: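 Intravenous dose lowering MABP by 50 mmHg in spontaneously hypertensive rats, divided by the EC50 for aggregation of rabbit platelet-rich plasma, then multiplied by 10^-8.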
Assay [3] deals with Rattus norvegicus. Put plainly: Tested for the dose needed to decrease mean arterial blood pressure (MABP) 50 mmHg in male rats, iv. The class given is functional. A digest of the protocol:
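Spontaneously hypertensive rats, arterial and venous catheters tunneled subcutaneously and exteriorized at the neck, studied at least 16 h after surgery while held in restraining cages. Compound dissolved in saline or 10-25% ethanol in saline, given as a rapid iv bolus at 1 mL/kg followed by a flush. Pressure read at 1-min intervals for 15 min after dosing. Maximum MABP change per rat, averaged per dose. Least-squares regression, solved for a −50 mmHg response.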

The species entered for assay [4] is Oryctolagus cuniculus. Put plainly: Tested for maximum aggregation units at specified molar concentration. Type of assay: functional. A digest of the protocol: (§1)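 Platelet-rich plasma from citrated cardiac-puncture blood of unanesthetized male New Zealand white rabbits, low-speed spin. Count adjusted with platelet-poor plasma, within 350000-600000/µL. 450 µL PRP plus 50 µL compound stock solution. EC50 taken as the concentration giving 50% of that compound's own maximum aggregation, from the mean dose-response curve of experiments with two to six replicates per dose. Maximum aggregation given in aggregation units at the stated molar concentration.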

The species named for assay [5] is Rattus norvegicus. Kind of assay: Tested for the molar concentration required to cause 50% of maximum aggregation. Type of assay: functional, organism-based. A digest of the protocol:
as §1

Assay [6] is filed under the species Oryctolagus cuniculus. Kind of assay: Tested for maximum aggregation units at specified molar concentration; g= No response. Type of assay: functional. In short, it runs like this:
as §1

Compound `CCCCCCCCCCCCCCCCOCC(COP(=O)([O-])OCC[N+](C)(C)C)OC(C)=O` (configuration not stated) [PLATELET ACTIVATING FACTOR] had an EC50 in the assay filed under Oryctolagus cuniculus [1] of 22.2 nM. In addition, the Ratio in assay [2] is on record as 0.56. Further, the Dose in the assay on Rattus norvegicus [3] came to 1.25 µg/kg. In the assay filed under Oryctolagus cuniculus [4], this compound returned a Max platelet response of 71.
For `CCCCCCCCCCCCCCc1ccc(OCC(COP(=O)([O-])OCC[N+](C)(C)C)OC(C)=O)cc1` (configuration not stated), a half-maximal response in the assay listed under Oryctolagus cuniculus [1] (EC50) required 53 nM. For the same compound, the Ratio in assay [2] came out at 2.37. This compound registered a Dose in the assay with Rattus norvegicus [3] of 12.56 µg/kg. In the assay filed under Oryctolagus cuniculus [4], this compound came in with a Max platelet response of 80.
In the assay listed under Oryctolagus cuniculus [1], `CCCCCCCCCCCCCCCCCCOCC(COP(=O)([O-])OCC[N+](C)(C)C)OC(C)=O` (configuration not stated) displayed an EC50 of 16 nM. Besides, the Ratio in assay [2] came out at 1.98. In addition, the Dose with Rattus norvegicus [3] came out at 3.17 µg/kg. The compound further registered a Max platelet response in the assay listed under Oryctolagus cuniculus [4] of 79.
Turning to `CCCCCCCCCCCCCCCCCC(COP(=O)([O-])OCC[N+](C)(C)C)OC(C)=O` (configuration not stated), the Ratio in assay [2] stood at 1.15. Besides, the Dose in the assay on Rattus norvegicus [3] was 357.3 µg/kg. The same compound had an EC50 in the assay listed under Rattus norvegicus [5] of 3100 nM. Further, the Max platelet response in the assay listed under Oryctolagus cuniculus [4] was determined as 31.
Regarding `CCCCCCCCCCCCCCc1cccc(OCC(COP(=O)([O-])OCC[N+](C)(C)C)OC(C)=O)c1` (configuration not stated), the EC50 in the assay filed under Oryctolagus cuniculus [1] was 44 nM. Further, the Ratio in assay [2] amounted to 0.1. The compound also yielded a Dose in the assay on Rattus norvegicus [3] of 0.43 µg/kg. Moreover, the Max platelet response in the assay listed under Oryctolagus cuniculus [4] worked out at 70.
With `CCCCCCCCCCCCCCCCc1ccccc1OCC(COP(=O)([O-])OCC[N+](C)(C)C)OC(C)=O` (configuration not stated), in the assay listed under Oryctolagus cuniculus [1], the EC50 is above 10000 nM. Further, in the assay filed under Oryctolagus cuniculus [6], the Max platelet response entry is “No response”.
